Laboratory results reported in PubChem BioAssay.
Active and inactive are the calls of the source.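 How the source made its calls, unless noted: active means viability at or below 10% of carrier control in both of two separate runs; inconclusive means viability at or below 10% in only one of the two runs; inactive means the rest.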

What was measured:
[1] = SK-BR-3 cell growth inhibitors, pilot screen, 24 h, human (AID 572); details: SK-BR-3 viability, CellTiter-Glo luminescence, at 10 µM, stronger effect = lower value;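 further: compound exposure lasted between 18 and 24 h rather than exactly 24 h; 100% = carrier-treated control wells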
[2] = HUVEC growth inhibition – cell-based, human, primary screen (AID 575;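 active means viability at or below 30% in both replicate assays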;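 further: 100% = median of untreated cell wells with 0.1% DMSO on each plate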); details: HUVEC proliferation, CellTiter-Glo luminescence, 72 h; at 10 µM; stronger effect = lower value
Outline: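 Timing: 72 h treatment at 37 °C; material: HUVEC primary cells; technique: CellTiter-Glo luminescence measuring cellular ATP; controls: vehicle and MePR control wells; measure: percent of median DMSO-control luminescence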

[3] = growth inhibitors of H69AR lung tumor, primary screen, human, duplicate replicates (AID 580;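 active means viability at or under a set limit in both replicates, limit being median viability minus 3 SD, cut at about 48% in these data, passing the limit was not always enough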;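 further: 100% = mean luminescence of untreated wells and 0% = no signal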); details: H69AR lung tumor cells viability, ATP luminescence, 72 h; at 10 µM; stronger effect = lower value
[4] = reversal of MRP1-mediated doxorubicin resistance, pilot screen, H69AR cells, doxorubicin co-treatment (AID 601;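 active means viability loss from added drug above about 55%, and viability with drug at most 40%, in both replicates, limit read from the data, passing the limit was not always enough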); details: CellTiter-Glo, 72 h, at 10 µM; for differential viability (reversal): stronger effect = higher value
[5] = 384-well plate pilot, post-Golgi transport modulator project, inhibition of yeast transport mutant growth (AID 636; in the data active means inhibition above about 31%); details: absorbance 615 nm, about 18 h, stronger effect = higher value
[6] = growth suppression of yeast trafficking mutant, preliminary HTS, modulators of trafficking downstream of Golgi apparatus project, 1536-format plate, OD 615 nm (AID 637; in the data active means inhibition above about 30%); details: yeast transport mutant growth, absorbance 615 nm, 18 h; stronger effect = higher value
[7] = H69AR cells + 2 uM doxorubicin, measured here: viability with 2 uM doxorubicin, stronger effect = lower value
[8] = H69AR cells, compound alone cytotoxicity

Nc1nc2ccc(OC(F)(F)F)cc2s1
viability [1]: 88% (inactive)
viability [2]: 76.5% (inactive)
viability [3]: 71.9% (inactive)
differential viability (reversal) ([4]; H69AR cells + 2 uM doxorubicin): -19.7% (inactive)
viability [4, 7]: 91.6%
viability [4, 8]: 71.9%
inhibition [5]: -0.13% (inactive)
inhibition [6]: 0.33% (inactive)

Cc1cc(NC(=O)CSc2nc(CCC3CCCC3)nc3ccccc23)no1
viability [1]: 92% (inactive)
viability [2]: 92.2% (inactive)
viability [3]: 22.3% (active)
differential viability (reversal) ([4]; H69AR cells + 2 uM doxorubicin): -1.14% (inactive)
viability [4, 7]: 23.4%
viability [4, 8]: 22.3%
inhibition [5]: -2.86% (inactive)
inhibition [6]: -5.08% (inactive)

C/C(Nc1cccc(F)c1)=C(/C#N)C(N)=O
viability [1]: 107% (inactive)
viability [2]: 122% (inactive)
viability [3]: 99.2% (inactive)
differential viability (reversal) ([4]; H69AR cells + 2 uM doxorubicin): 5.34% (inactive)
viability [4, 7]: 93.9%
viability [4, 8]: 99.2%
inhibition [5]: -4.32% (inactive)
inhibition [6]: -5.64% (inactive)

COc1ccc(Cn2c(N)c(C#N)c3nc4ccccc4nc32)cc1OC
viability [1]: 95% (inactive)
viability [2]: 100% (inactive)
viability [3]: 99.5% (inactive)
differential viability (reversal) ([4]; H69AR cells + 2 uM doxorubicin): 12.6% (inactive)
viability [4, 7]: 86.9%
viability [4, 8]: 99.5%
inhibition [5]: -6.58% (inactive)
inhibition [6]: 0.48% (inactive)

C[C@@H]1C[C@H]2[C@@H]3C[C@H](F)C4=CC(=O)C=C[C@]4(C)[C@@]3(F)[C@@H](O)C[C@]2(C)[C@@]1(O)C(=O)COC(=O)C(C)(C)C
viability [1]: 103% (inactive)
viability [2]: 76.9% (inactive)
viability [3]: 79.5% (inactive)
differential viability (reversal) ([4]; H69AR cells + 2 uM doxorubicin): -7.82% (inactive)
viability [4, 7]: 87.3%
viability [4, 8]: 79.5%
inhibition [5]: -3.38% (inactive)
inhibition [6]: -11.3% (inactive)

CC1CN(C(=O)CSc2nnc(-c3ccc(Cl)cc3)n2C)CC(C)O1 (centres undefined)
viability [1]: 78% (inactive)
viability [2]: 110% (inactive)
viability [3]: 99.5% (inactive)
differential viability (reversal) ([4]; H69AR cells + 2 uM doxorubicin): 5.23% (inactive)
viability [4, 7]: 94.2%
viability [4, 8]: 99.5%
inhibition [5]: -6.08% (inactive)
inhibition [6]: 2.91% (inactive)

Nc1nc(-c2ccc(Br)s2)c(Br)s1
viability [1]: 100% (inactive)
viability [2]: 61.3% (inactive)
viability [3]: 94.3% (inactive)
differential viability (reversal) ([4]; H69AR cells + 2 uM doxorubicin): 9.83% (inactive)
viability [4, 7]: 84.5%
viability [4, 8]: 94.3%
inhibition [5]: 2.6% (inactive)
inhibition [6]: -0.16% (inactive)

Cc1csc(NC(=O)Nc2cccc(Cl)c2)n1
viability [1]: 102% (inactive)
viability [2]: 75% (inactive)
viability [3]: 98.6% (inactive)
differential viability (reversal) ([4]; H69AR cells + 2 uM doxorubicin): 8.58% (inactive)
viability [4, 7]: 90%
viability [4, 8]: 98.6%
inhibition [5]: -3.73% (inactive)
inhibition [6]: -1.09% (inactive)

NC(N)=NC(=O)c1nc(Cl)c(N)nc1N
viability [1]: 117% (inactive)
viability [2]: 86.5% (inactive)
viability [3]: 91.2% (inactive)
differential viability (reversal) ([4]; H69AR cells + 2 uM doxorubicin): -4.34% (inactive)
viability [4, 7]: 95.5%
viability [4, 8]: 91.2%
inhibition [5]: -2.34% (inactive)
inhibition [6]: 1.67% (inactive)

CCOC(=O)c1c(NC(=O)OC)sc2c1CCC2
viability [1]: 129% (inactive)
viability [2]: 89.7% (inactive)
viability [3]: 87.1% (inactive)
differential viability (reversal) ([4]; H69AR cells + 2 uM doxorubicin): -0.775% (inactive)
viability [4, 7]: 87.9%
viability [4, 8]: 87.1%
inhibition [5]: 0.65% (inactive)
inhibition [6]: -4.75% (inactive)

O=C(CCNS(=O)(=O)c1ccc(Br)s1)N1CCCCC1
viability [1]: 90% (inactive)
viability [2]: 107% (inactive)
viability [3]: 94.2% (inactive)
differential viability (reversal) ([4]; H69AR cells + 2 uM doxorubicin): 7.65% (inactive)
viability [4, 7]: 86.5%
viability [4, 8]: 94.2%
inhibition [5]: -6.03% (inactive)
inhibition [6]: -4.19% (inactive)

O=C(CSCc1n[nH]c(=O)[nH]1)NCCOc1cccc(Oc2ccccc2)c1
viability [1]: 103% (inactive)
viability [2]: 102% (inactive)
viability [3]: 104% (inactive)
differential viability (reversal) ([4]; H69AR cells + 2 uM doxorubicin): 3.55% (inactive)
viability [4, 7]: 100%
viability [4, 8]: 104%
inhibition [5]: -1.2% (inactive)
inhibition [6]: 2.73% (inactive)

Cc1cccc(NC(=O)c2ccc(S(=O)(=O)N(C)C)cc2)n1
viability [1]: 112% (inactive)
viability [2]: 96.1% (inactive)
viability [3]: 94.2% (inactive)
differential viability (reversal) ([4]; H69AR cells + 2 uM doxorubicin): 2.72% (inactive)
viability [4, 7]: 91.4%
viability [4, 8]: 94.2%
inhibition [5]: -0.8% (inactive)
inhibition [6]: 2.73% (inactive)

C[C@]12C=CC(=O)C=C1CC[C@@H]1[C@@H]2[C@@H](O)C[C@@]2(C)[C@H]1CC[C@]2(O)C(=O)COC(=O)CCC(=O)O
viability [1]: 112% (inactive)
viability [2]: 80.3% (inactive)
viability [3]: 84.4% (inactive)
differential viability (reversal) ([4]; H69AR cells + 2 uM doxorubicin): 2.96% (inactive)
viability [4, 7]: 81.4%
viability [4, 8]: 84.4%
inhibition [5]: 1.95% (inactive)
inhibition [6]: 1.33% (inactive)

COC(=O)CNC(=O)COC(=O)c1cc(Cl)cc(Cl)c1N
viability [1]: 104% (inactive)
viability [2]: 96.6% (inactive)
viability [3]: 92.6% (inactive)
differential viability (reversal) ([4]; H69AR cells + 2 uM doxorubicin): -2.94% (inactive)
viability [4, 7]: 95.5%
viability [4, 8]: 92.6%
inhibition [5]: 0.82% (inactive)
inhibition [6]: 45.3% (active)

CCCC1c2ccc(C)n2CCN1C(=O)Nc1ccccc1Cl (centres undefined)
viability [1]: 92% (inactive)
viability [2]: 92.2% (inactive)
viability [3]: 93.5% (inactive)
differential viability (reversal) ([4]; H69AR cells + 2 uM doxorubicin): 6.95% (inactive)
viability [4, 7]: 86.6%
viability [4, 8]: 93.5%
inhibition [5]: 2.73% (inactive)
inhibition [6]: 8.2% (inactive)

Cc1cc(C(=O)N2CCCc3ccccc32)no1
viability [1]: 98% (inactive)
viability [2]: 102% (inactive)
viability [3]: 105% (inactive)
differential viability (reversal) ([4]; H69AR cells + 2 uM doxorubicin): 14.4% (inactive)
viability [4, 7]: 90.3%
viability [4, 8]: 105%
inhibition [5]: -2.27% (inactive)
inhibition [6]: 1.27% (inactive)

COc1ccc(C2C(C(=O)c3sc(C)nc3C)=C(O)C(=O)N2CCN(C)C)cc1 (centres undefined)
viability [1]: 106% (inactive)
viability [2]: 106% (inactive)
viability [3]: 93.1% (inactive)
differential viability (reversal) ([4]; H69AR cells + 2 uM doxorubicin): 12.4% (inactive)
viability [4, 7]: 80.7%
viability [4, 8]: 93.1%
inhibition [5]: -8% (inactive)
inhibition [6]: 4.36% (inactive)

CCN(CC(=O)Nc1ccc2c(c1)OCCO2)Cc1cc(=O)oc2cc(C)c(C)cc12
viability [1]: 93% (inactive)
viability [2]: 82.2% (inactive)
viability [3]: 73.8% (inactive)
differential viability (reversal) ([4]; H69AR cells + 2 uM doxorubicin): 5.8% (inactive)
viability [4, 7]: 68%
viability [4, 8]: 73.8%
inhibition [5]: -5.75% (inactive)
inhibition [6]: 3.09% (inactive)

CCOC(=O)c1ccc(NC(=O)N2CCN(Cc3cccc(F)c3)CC2)cc1
viability [1]: 91% (inactive)
viability [2]: 105% (inactive)
viability [3]: 84.4% (inactive)
differential viability (reversal) ([4]; H69AR cells + 2 uM doxorubicin): -9.16% (inactive)
viability [4, 7]: 93.6%
viability [4, 8]: 84.4%
inhibition [5]: -5.21% (inactive)
inhibition [6]: 0.91% (inactive)

Cc1cccc(-n2c(SCc3cc(=O)n4ccsc4n3)nc3ccccc32)c1
viability [1]: 93% (inactive)
viability [2]: 66.1% (inactive)
viability [3]: 78.5% (inactive)
differential viability (reversal) ([4]; H69AR cells + 2 uM doxorubicin): -9.64% (inactive)
viability [4, 7]: 88.1%
viability [4, 8]: 78.5%
inhibition [5]: 3.01% (inactive)
inhibition [6]: 40% (active)

Cn1c(=O)c2c(nc(Br)n2CCSc2nnnn2-c2ccccc2)n(C)c1=O
viability [1]: 76% (inactive)
viability [2]: 105% (inactive)
viability [3]: 80.4% (inactive)
differential viability (reversal) ([4]; H69AR cells + 2 uM doxorubicin): -14.9% (inactive)
viability [4, 7]: 95.3%
viability [4, 8]: 80.4%
inhibition [5]: -4.59% (inactive)
inhibition [6]: -7.27% (inactive)

CCCNC(=O)N1CCN(S(=O)(=O)c2ccc(C)c(C)c2)CC1
viability [1]: 85% (inactive)
viability [2]: 112% (inactive)
viability [3]: 95% (inactive)
differential viability (reversal) ([4]; H69AR cells + 2 uM doxorubicin): -0.65% (inactive)
viability [4, 7]: 95.7%
viability [4, 8]: 95%
inhibition [5]: 3.42% (inactive)
inhibition [6]: 0% (inactive)
